Our source for the inhibition and Activity values is ChEMBL document CHEMBL2176873, “α-1-C-butyl-1,4-dideoxy-1,4-imino-l-arabinitol as a second-generation iminosugar-based oral α-glucosidase inhibitor for improving postprandial hyperglycemia” (J Med Chem, 2012).

Test [1] deals with T1, Beta-galactosidase (Bos taurus) (UniProt Q58D55).
T1 sequence (whole entry): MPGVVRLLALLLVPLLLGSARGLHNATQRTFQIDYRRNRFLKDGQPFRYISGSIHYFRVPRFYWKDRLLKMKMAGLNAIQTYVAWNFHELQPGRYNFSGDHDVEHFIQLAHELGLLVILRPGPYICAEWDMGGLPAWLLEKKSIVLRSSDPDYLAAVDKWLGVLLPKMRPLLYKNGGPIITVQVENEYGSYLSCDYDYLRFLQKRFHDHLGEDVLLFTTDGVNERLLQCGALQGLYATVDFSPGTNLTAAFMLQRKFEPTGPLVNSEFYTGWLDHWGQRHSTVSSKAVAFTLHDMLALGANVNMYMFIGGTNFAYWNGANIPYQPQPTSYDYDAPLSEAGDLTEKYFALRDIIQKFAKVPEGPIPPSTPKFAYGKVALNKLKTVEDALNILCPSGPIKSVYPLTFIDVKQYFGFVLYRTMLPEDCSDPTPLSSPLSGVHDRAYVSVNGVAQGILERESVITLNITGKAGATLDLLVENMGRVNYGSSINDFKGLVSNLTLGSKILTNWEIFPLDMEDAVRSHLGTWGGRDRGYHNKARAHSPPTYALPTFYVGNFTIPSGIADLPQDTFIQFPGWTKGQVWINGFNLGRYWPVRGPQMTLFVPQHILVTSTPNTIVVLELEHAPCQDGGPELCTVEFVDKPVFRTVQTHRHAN
The test is described as follows: Inhibition of bovine liver beta-galactosidase at 1000 uM.

Test [2] has as its target Lysosomal alpha-glucosidase (Homo sapiens) (UniProt P10253). In words: Inhibition of alpha-glucosidase in human HepG2 cells assessed as increase in expression of immature high mannose type N-linked oligosachcharides at 500 uM after 48 hrs by MALDI-TOF MS analysis relative to untreated control. Type of test: cell-based. Summed up: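 HepG2 cells were grown in low-glucose DMEM with 10% FCS at 37 °C, 5% CO2, and treated 48 h with 500 μM compound. Homogenates in 0.5% Triton X-100 were DTT-reduced, alkylated with iodoacetamide, trypsinized and PNGase F-released (37 °C, 16 h). Glycans were captured on hydrazide beads, methyl-esterified, released as aoWR derivatives, and profiled by MALDI-TOF MS; proportions were compared with untreated cells.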

Test [3] deals with Mus musculus. The test is described as follows: Antihyperglycemic activity in overnight fasted ddY mouse assessed as decrease in blood glucose level at 0.25 mg/kg administered via stomach tube measured at 15 to 30 mins by maltose loading test relative to control. Type of test: functional. Also noted: scale not given: the % may be the effect or the level left. Summed up:
(§1)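 Male ddY mice received maltose or sucrose (2.5 g/kg) with inhibitor in 0.9% NaCl by stomach tube; controls got saline only. Tail-vein blood glucose was read with a portable meter at 0, 15, 30, 60 and 120 min after loading.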

The species entered for another test is Rattus norvegicus. In words: Inhibition of rat intestinal cellobiase using cellobiose as substrate at 1000 uM. Summed up:
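Rat small-intestine brush border membrane preparation, assayed at pH 5.8 with the matching disaccharide as substrate (maltose at 25 mM). Incubation for 10–30 min at 37 °C, stopped by heating at 100 °C for 3 min and centrifuged. Released D-glucose in the supernatant was measured by glucose reagent absorbance at 505 nm.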

Test [4] has as its system Mus musculus. In words: Antihyperglycemic activity in overnight fasted ddY mouse assessed as decrease in blood glucose level at 0.5 mg/kg administered via stomach tube after 60 mins by sucrose loading test relative to control. The class given is functional. Details: scale not given: the % may be the effect or the level left. The essentials: as §1
The target of test [5] is T2, Trehalase (Rattus norvegicus) (UniProt O70282).
T2 sequence (whole entry): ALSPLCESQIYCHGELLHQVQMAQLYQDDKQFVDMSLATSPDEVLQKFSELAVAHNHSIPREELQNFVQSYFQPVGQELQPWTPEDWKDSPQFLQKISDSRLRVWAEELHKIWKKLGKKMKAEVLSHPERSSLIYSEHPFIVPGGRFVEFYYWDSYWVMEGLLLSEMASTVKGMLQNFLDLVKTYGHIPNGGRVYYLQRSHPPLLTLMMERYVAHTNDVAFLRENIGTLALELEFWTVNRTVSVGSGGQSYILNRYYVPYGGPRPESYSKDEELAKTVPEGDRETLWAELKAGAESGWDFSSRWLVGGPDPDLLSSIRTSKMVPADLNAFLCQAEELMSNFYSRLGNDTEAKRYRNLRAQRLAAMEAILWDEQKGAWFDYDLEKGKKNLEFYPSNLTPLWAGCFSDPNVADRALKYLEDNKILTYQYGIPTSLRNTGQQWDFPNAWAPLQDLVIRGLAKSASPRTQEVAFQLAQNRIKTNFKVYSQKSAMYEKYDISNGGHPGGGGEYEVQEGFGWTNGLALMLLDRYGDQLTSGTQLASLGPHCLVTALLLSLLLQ
In words: Inhibition of rat intestinal trehalase at 1000 uM.

Test [6] relates to Mus musculus. The test is described as follows: Antihyperglycemic activity in overnight fasted ddY mouse assessed as decrease in blood glucose level at 0.25 mg/kg administered via stomach tube measured at 60 to 120 mins by maltose loading test relative to control. Type of test: functional, organism-based. Also noted: dose 0.25 mg/kg. Summed up: as §1
Test [7] concerns Mus musculus. The test is described as follows: Antihyperglycemic activity in overnight fasted ddY mouse assessed as decrease in blood glucose level at 0.1 mg/kg administered via stomach tube after 60 mins by sucrose loading test relative to control. The class given is functional. Details: scale not given: the % may be the effect or the level left. The essentials: as §1
Test [8] addresses T3, Glucosylceramidase (Bos taurus) (UniProt Q2KHZ8).
T3 sequence (whole entry): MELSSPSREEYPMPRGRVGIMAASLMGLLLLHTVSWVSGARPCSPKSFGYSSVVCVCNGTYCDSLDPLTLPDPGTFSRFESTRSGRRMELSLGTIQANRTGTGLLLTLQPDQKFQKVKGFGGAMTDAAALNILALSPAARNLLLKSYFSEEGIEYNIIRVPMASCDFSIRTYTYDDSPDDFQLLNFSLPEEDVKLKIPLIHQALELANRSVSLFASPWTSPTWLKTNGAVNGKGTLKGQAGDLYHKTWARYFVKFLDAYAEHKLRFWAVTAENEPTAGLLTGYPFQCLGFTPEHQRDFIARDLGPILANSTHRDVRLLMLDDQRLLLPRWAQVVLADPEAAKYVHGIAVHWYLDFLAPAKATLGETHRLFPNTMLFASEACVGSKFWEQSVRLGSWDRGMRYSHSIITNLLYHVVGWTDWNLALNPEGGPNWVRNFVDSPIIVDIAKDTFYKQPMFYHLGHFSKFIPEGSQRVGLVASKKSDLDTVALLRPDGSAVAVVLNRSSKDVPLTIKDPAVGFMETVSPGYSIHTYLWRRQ
In words: Inhibition of bovine liver beta-glucosidase at 1000 uM.

Active and inactive are the calls of the source. The calls are words filed in the database; no cut-off is given here.

Regarding `CCCC[C@@H]1N[C@@H](CO)[C@H](O)[C@H]1O`, the inhibition (in test [1]; in the test listed under Rattus norvegicus; in [5]; in test [8]) was below 50% each time. The inhibition – broadly, how much of the control response was suppressed – in [2] was “inactive”. Also, the Activity worked out at 43.9% in the test with Mus musculus [3], 69.2% with Mus musculus [4] and 49.1% in the test on Mus musculus [7]. Also, the outcome in the test with Mus musculus [6] was inactive.
